We go through five molecules from ChEMBL document CHEMBL1128262, “New steroidal antiinflammatory antedrugs: steroidal [16 alpha,17 alpha-d]-3'-carbethoxyisoxazolines” (1995).

For assay [1], the system named is Rattus norvegicus. The assay is described as follows: The antiinflammatory activity was evaluated as %inhibition of croton oil induced ear edema in the right ear of rat. It is filed as functional. In outline: (§1)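 Male Sprague-Dawley rats. Right ears dosed topically (acetone/DMSO vehicle, 25 µL) once daily for 5 days, with 5% croton oil applied 30 min after each dose. Left ears received vehicle plus croton oil to reflect systemic effect. Micrometer ear thickness read 5 h after croton oil. % inhibition computed against controls; ANOVA with Bonferroni test.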

The subject of assay [2] is Rattus norvegicus. In words: The body weight change of rats after administration of the compound. The class given is functional. In outline:
(§2)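 Male Sprague-Dawley rats given 5-day once-daily topical steroid to right ears in acetone/DMSO, with croton oil to both ears. Afterward, body weight change, thymus weight change and plasma corticosterone (ng/mL) were recorded against controls. Five or six samples per group, mean ± SEM; ANOVA with Bonferroni post hoc test.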

Assay [3] has as its system Rattus norvegicus. The assay is described as follows: The plasma corticosterone (ng/ml) concentration was measured in rats after compound administration. It is filed as functional, organism-based. The method, boiled down: as §2
Assay [4] deals with Rattus norvegicus. In words: The thymus weight change of rats after administration of the compound. The class given is functional. The method, boiled down: as §2
The test system of assay [5] is Rattus norvegicus. In words: The antiinflammatory activity was evaluated as %inhibition of croton oil induced ear edema in the left ear of rat. It is filed as functional. The method, boiled down: as §1
Assay [6] concerns Rattus norvegicus. The assay is described as follows: The %inhibition of compound for croton oil -induced ear edema was measured in rats at 0.03 mg/ear. The class given is functional. In outline: (§3)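 Male Sprague-Dawley rats; initial ear thickness measured with spring-loaded micrometer. Single topical dose of steroid in 25 µL acetone/DMSO applied to ear surfaces, then 5% croton oil 30 min later. Ear thickness remeasured 5 h later at peak inflammation. % inhibition computed against vehicle-treated controls; five animals per group.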

Assay [7] has as its system Rattus norvegicus. In words: The %inhibition of compound for croton oil -induced ear edema was measured in rats at 0.01 mg/ear. It is filed as functional. In outline: as §3
In assay [8] the test system is Rattus norvegicus. In words: The %inhibition of compound for croton oil -induced ear edema was measured in rats at 0.1 mg/ear. It is filed as functional. In outline: as §3
In assay [9] the test system is Rattus norvegicus. In words: The antiinflammatory activity was evaluated as %inhibition of croton oil induced ear edema in the right ear of rat At the dose of 135(nmol/ear). It is filed as functional. The method, boiled down: as §1
Assay [10] relates to Rattus norvegicus. The assay is described as follows: The antiinflammatory activity was evaluated as %inhibition of croton oil induced ear edema in the left ear of rat At the dose of 135(nmol/ear). It is filed as functional. In outline:
as §1

Assay [11] concerns Rattus norvegicus. The assay is described as follows: The antiinflammatory activity was evaluated as %inhibition of croton oil induced ear edema in the left ear of rat at the dose of 101(nmol/ear). The class given is functional. The method, boiled down: as §1
The test system of assay [12] is Rattus norvegicus. The assay is described as follows: The antiinflammatory activity was evaluated as %inhibition of croton oil induced ear edema in the right ear of rat at the dose of 101(nmol/ear). The class given is functional. In outline: as §1

For the molecule `C[C@]12C=CC(=O)C=C1CC[C@@H]1[C@@H]2[C@@H](O)C[C@@]2(C)[C@H]1CC[C@]2(O)C(=O)CO` [PREDNISOLONE], the Inhibition (usually the share of the control response that was lost under treatment) in the assay on Rattus norvegicus [1] was found to be 66.7%; in the assay on Rattus norvegicus [5], 49.6%. In addition, the Body weight change with Rattus norvegicus [2] worked out at 22.8 g. Also, the Plasma corticosterone with Rattus norvegicus [3] was determined as 31.8 ng/mL. The same molecule yielded a Thymus weight in the assay with Rattus norvegicus [4] of 369 mg.

`CCOC(=O)C1=NO[C@]2(C(=O)COC(C)=O)[C@H]1CC1C3CCC4=CC(=O)C=C[C@]4(C)[C@H]3[C@@H](O)C[C@@]12C` (stereo partly specified): the Inhibition in the assay on Rattus norvegicus [6] was found to be 21.4%; with Rattus norvegicus [7], 14.9%; in the assay with Rattus norvegicus [8], 35.7%.

In the assay on Rattus norvegicus [2], `CCOC(=O)C1=NO[C@]2(C(=O)CO)[C@H]1CC1C3CCC4=CC(=O)C=C[C@]4(C)[C@@]3(F)[C@@H](O)C[C@@]12C` (stereo partly specified) registered a Body weight change of 36 g. Moreover, the values for the Inhibition with Rattus norvegicus [9] and with Rattus norvegicus [10] were 56.9% and 24.4%, respectively. Besides, the Plasma corticosterone in the assay on Rattus norvegicus [3] turned out to be 48.6 ng/mL. In addition, the Thymus weight with Rattus norvegicus [4] came out at 562 mg.

`CCOC(=O)C1=NO[C@]2(C(=O)COC(C)=O)[C@H]1CC1C3CCC4=CC(=O)C=C[C@]4(C)[C@@]3(F)[C@@H](O)C[C@@]12C` (stereo partly specified): the Inhibition stood at 8.9% with Rattus norvegicus [11] and 51.2% in the assay with Rattus norvegicus [12]. In the assay with Rattus norvegicus [2], the Body weight change worked out at 38 g. The Plasma corticosterone in the assay on Rattus norvegicus [3] was found to be 134 ng/mL. The same molecule registered a Thymus weight in the assay on Rattus norvegicus [4] of 625 mg.

`CCOC(=O)C1=NO[C@]2(C(=O)CO)[C@H]1CC1C3CCC4=CC(=O)C=C[C@]4(C)[C@H]3[C@@H](O)C[C@@]12C` (stereo partly specified): the Inhibition in the assay with Rattus norvegicus [6] is recorded as 44%; in the assay on Rattus norvegicus [7] it was 31.3%; in the assay with Rattus norvegicus [8], 44%.
